Results from ChEMBL document CHEMBL1687727, “Distinct mode of interaction of a novel ketolide antibiotic that displays enhanced antimicrobial activity” (Antimicrob Agents Chemother, 2009).
In brackets after ≈: the same amount, converted by molar mass. Activity calls are given as the source filed them. No cut-off for these calls is given here.

What was measured:
Escherichia coli K-12 [1] = assay: Binding affinity to Escherichia coli K-12 70S ribosome Pi complex assessed as inhibition of AcPhe-puromycin synthesis at 5 uM after 2 mins by liquid scintillation counting
[2] = target: T1, Bacterial 70S ribosome (Bacteria) (UniProt P0A7V0+P60723+P0AG67+P0A7R5+P0A7R9+P0A7S3+P0A7S9+P0AG59+P0ADZ4+P0A7T3+P0AG63+P0A7T7+P0A7U3+P0A7U7+P68679+P0A7V3+P0A7V8+P0A7W1+P02358+P02359+P0A7W7+P0A7X3+P0A7J3+P0A7J7+P0AA10+P0ADY3+P02413+P0ADY7+P0AG44+P0C018+P0A7K6+P0A7L0+P0A7L3+P0AG48+P61175+P0ADZ0+P60624+P68919+P0A7L8+P0A7M2+P0A7M6+P60422+P0AG51+P0A7N1+P0A7M9+P0A7N4+P0A7N9+P0A7P5+P0A7Q1+Q2EEQ2+P0A7Q6+P60438+P62399+P0AG55+P0A7K2); assay: Inhibition of poly(U)-dependent synthesis of poly(Phe) using Escherichia coli K-12 70S ribosome at 20 uM after 30 mins by liquid scintillation counting
Escherichia coli [3] = assay: Antimicrobial activity against Escherichia coli TA531 harboring 23S rRNA A2058G mutant after 15 hrs; format: functional; details: TA531, 15 h
How it was run: (§1)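 E. coli TA531 lacking chromosomal rrn alleles and carrying plasmid-borne wild-type, A2058G or U2609C 23S rRNA. Grown overnight in LB with 100 μg/ml ampicillin, diluted and regrown. MIC was the lowest concentration arresting culture growth.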

Bacterial 70S ribosome = assay: Displacement of [14C]-erythromycin from Escherichia coli K-12 70S ribosome after 10 mins by competitive binding assay
How it was run: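 Tight-coupled 70S ribosomes (0.20 μM final) in buffer A (20 mM HEPES-KOH pH 7.6, 4.5 mM Mg acetate, 150 mM NH4 acetate, polyamines). [14C]-erythromycin held constant at 0.6 μM (150 dpm/pmol) with increasing unlabeled competitor, 10 min at 37°C. Mixture was diluted in cold buffer and filtered through cellulose nitrate, which was washed twice and counted. KD was derived from a competition binding equation.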

Nucleic Acid [4] = assay: Binding affinity to Escherichia coli K-12 70S ribosome 23S rRNA assessed as protection against DMS-induced modification of 23S rRNA […] by primer extension analysis; format: nucleic-acid assay
Escherichia coli K-12 [5] = assay: Binding affinity to Escherichia coli K-12 70S ribosome Pi complex assessed as inhibition of AcPhe-puromycin synthesis at 10 uM after 2 mins by liquid scintillation counting
How it was run: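 Pi complex: Ac[3H]Phe-tRNA bound at the P-site of MF-mRNA-programmed 70S ribosomes (0.3 μM ribosomes, 2.0 μM mRNA, 0.5 μM tRNA; buffer A, pH 7.6, 4.5 mM Mg2+; 37°C 15 min), free of unbound donor. Reacted with 1 mM puromycin at 37°C for 2 min, with or without 10 μM antibiotic. Duplicates.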

Escherichia coli [6] = assay: Antimicrobial activity against chromosomal rrn allele deficient-Escherichia coli TA531 after 15 hrs; format: functional; details: TA531, 15 h; how it was run: as §1
Nucleic Acid [7] = assay: Binding affinity to Escherichia coli K-12 70S ribosome 23S rRNA assessed as protection against CMCT-induced modification of 23S rRNA […] by primer extension analysis; format: nucleic-acid assay
Escherichia coli [8] = assay: Antimicrobial activity against Escherichia coli TA531 harboring 23S rRNA U2609C mutant after 15 hrs; format: functional; details: TA531, 15 h; how it was run: as §1
Nucleic Acid [9] = assay: Binding affinity to Escherichia coli K-12 70S ribosome 23S rRNA assessed as enhancement of DMS-induced modification of 23S rRNA domain II at nucleotides A752 by primer extension analysis; format: nucleic-acid assay
How it was run: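 70S ribosomes (50 pmol) activated 5 min at 37°C in 20 mM HEPES/KOH pH 7.8, 20 mM MgCl2, 300 mM KCl. Antibiotic added in the same buffer for 10 min at 37°C, then cooled on ice. DMS modification followed, then SDS/EDTA buffer, phenol/chloroform extraction and ethanol precipitation of rRNA. Repeated up to four times.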

Escherichia coli K-12 [10] = assay: Binding affinity to Escherichia coli K-12 Pi complex of 70S ribosome Pi complex U2609C mutant assessed as blockade of tylosin-induced inhibition of AcPhe-puromycin synthesis at 10 uM after 2 mins by liquid scintillation counting
How it was run: (§2)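 Pi complexes were formed on ribosomes carrying the A2058G or U2609C mutation (Ac[3H]Phe-tRNA at the P-site of MF-mRNA-programmed 70S; buffer A). Complexes were pre-exposed to antibiotic (final 10 μM) at 37°C for 2 min, then tylosin was added (final 5 μM). They were then reacted with 1 mM puromycin at 37°C for 2 min to measure AcPhe-puromycin formation.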

[11] = target: T1, Bacterial 70S ribosome (Bacteria); assay: Inhibition of poly(A)-dependent synthesis of poly(Lys) using Escherichia coli K-12 70S ribosome at 20 uM after 1 hr by liquid scintillation counting
How it was run: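 Poly(A)-programmed tight-coupled 70S ribosomes (0.5 μM) were preincubated 10 min at 37°C with antibiotic in buffer A. The mix held [3H]lysine (3 nmol, 500 dpm/pmol), bulk E. coli tRNA, 3 mM ATP, 1.5 mM GTP, 5 mM acetyl phosphate and S-100 fraction. Incubated 1 h at 37°C, followed by hot TCA (with 0.25% sodium wolframate) precipitation onto glass fiber filters and scintillation counting.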

Nucleic Acid [12] = assay: Binding affinity to Escherichia coli K-12 70S ribosome 23S rRNA U2609C mutant assessed as protection against DMS-induced modification of 23S rRNA domain V at nucleotides A2058 and A2059 by primer extension analysis
[13] = target: T1, Bacterial 70S ribosome (Bacteria); assay: Inhibition of Escherichia coli K-12 70S ribosome dependent elongation factor G-dependent translocation
Escherichia coli K-12 [14] = assay: Inhibition of poly(U)-dependent synthesis of poly(Phe) using Escherichia coli K-12 70S ribosome U2609C mutant at 50 uM after 1 hr by liquid scintillation counting
Escherichia coli K-12 [15] = assay: Inhibition of poly(U)-dependent synthesis of poly(Phe) using Escherichia coli K-12 70S ribosome A2058 mutant at 50 uM after 1 hr by liquid scintillation counting
[16] = target: T1, Bacterial 70S ribosome (Bacteria); assay: Inhibition of Ptase activity of Escherichia coli K-12 70S ribosome
Escherichia coli K-12 [17] = assay: Binding affinity to Escherichia coli K-12 70S ribosome Pi complex assessed as dissociation rate constant at 2 uM
[18] = target: T1, Bacterial 70S ribosome (Bacteria); assay: Inhibition of tRNA binding to Escherichia coli K-12 70S ribosome
Nucleic Acid [19] = assay: Binding affinity to Escherichia coli K-12 70S ribosome 23S rRNA A2062 mutant assessed as enhancement of DMS-induced modification of 23S rRNA domain V at nucleotides A2062 by primer extension analysis; format: nucleic-acid assay
Escherichia coli K-12 [20] = assay: Binding affinity to Escherichia coli K-12 Pi complex of 70S ribosome Pi complex A2058G mutant assessed as blockade of tylosin-induced inhibition of AcPhe-puromycin synthesis at 10 uM after 2 mins by liquid scintillation counting; how it was run: as §2
Nucleic Acid [21] = assay: Binding affinity to Escherichia coli K-12 70S ribosome 23S rRNA A2062 mutant assessed as protection against DMS-induced modification of 23S rRNA domain II at nucleotides A752 and by primer extension analysis; format: nucleic-acid assay

In the case of `CC[C@H]1OC(=O)C[C@@H](O)[C@H](C)[C@@H](O[C@@H]2O[C@H](C)[C@@H](O[C@H]3C[C@@](C)(O)[C@@H](O)[C@H](C)O3)[C@H](N(C)C)[C@H]2O)[C@@H](CC=O)C[C@@H](C)C(=O)/C=C/C(C)=C/[C@@H]1CO[C@@H]1O[C@H](C)[C@@H](O)[C@@H](OC)[C@H]1OC`, the Activity (Escherichia coli K-12 [1]) is reported as “Active”.
In the case of `CC[C@H]1OC(=O)[C@H](C)[C@@H](O[C@H]2C[C@@](C)(OC)[C@@H](O)[C@H](C)O2)[C@H](C)[C@@H](O[C@@H]2O[C@H](C)C[C@H](N(C)C)[C@H]2O)[C@](C)(O)C[C@@H](C)C(=O)[C@H](C)[C@@H](O)[C@]1(C)O` [ERYTHROMYCIN], the inhibition [2] is reported as “inactive”, the MIC (Escherichia coli [3]) is reported as > 500 µg/mL and the Kd (Bacterial 70S ribosome) is reported as 15 nM. For the same compound, the Activity (Nucleic Acid [4]) was “inactive”, the Activity (Escherichia coli K-12 [5]) was “inactive” and the MIC (Escherichia coli [6]) was 128 µg/mL (≈ 174 µM). For the same compound, the Activity (Nucleic Acid [7]) was “inactive”, the MIC (Escherichia coli [8]) was 128 µg/mL (≈ 174 µM) and the Activity (Nucleic Acid [9]) was “Active”. The Activity (Escherichia coli K-12 [10]) was “Active”, the inhibition [11] was “Active” and the Activity (Nucleic Acid [12]) was “Active”.
For `C[C@H]1C(=O)O[C@H](CCNC(=O)Cc2cccc(-c3ccco3)c2)[C@@]2(C)OC(=O)N[C@@H]2[C@@H](C)C(=O)[C@H](C)C[C@@](C)(O)[C@H](O[C@@H]2O[C@H](C)C[C@H](N(C)C)C2O)[C@@H](C)C1=O` (stereo partly specified) [KOSAN-1325], the inhibition [2] was “inactive”, the MIC (Escherichia coli [3]) was > 250 µg/mL and the Kd (Bacterial 70S ribosome) was 7.5 nM. The inhibition [13] was “inactive”, the inhibition (Escherichia coli K-12 [14]) was “Active” and the inhibition (Escherichia coli K-12 [15]) was “inactive”. For the same compound, the Activity (Nucleic Acid [4]) was “Active”, the inhibition [16] was “inactive” and the inhibition (Escherichia coli K-12 [5]) was “inactive”. For the same compound, the MIC (Escherichia coli [6]) was 8 µg/mL (≈ 10 µM), the Kdiss (Escherichia coli K-12 [17]) was 5e-05 s⁻¹ and the Activity (Nucleic Acid [7]) was “Active”. The MIC (Escherichia coli [8]) was 8 µg/mL (≈ 10 µM), the inhibition [18] was “inactive” and the Activity (Nucleic Acid [19]) was “Active”. For the same compound, the Activity (Escherichia coli K-12 [10]) was “Active”, the inhibition [11] was “Active” and the Activity (Escherichia coli K-12 [20]) was “Active”. The Activity (Nucleic Acid [12]) was “Active” and the Activity (Nucleic Acid [21]) was “Active”.
For `CC[C@H]1OC(=O)[C@H](C)C(=O)[C@H](C)[C@@H](O[C@@H]2O[C@H](C)C[C@H](N(C)C)[C@H]2O)[C@](C)(OC)C[C@@H](C)C(=O)[C@H](C)[C@H]2N(CCCCn3cnc(-c4cccnc4)c3)C(=O)O[C@]12C` [TELITHROMYCIN], the MIC (Escherichia coli [3]) was > 150 µg/mL, the MIC (Escherichia coli [6]) was 16 µg/mL (≈ 19.7 µM) and the MIC (Escherichia coli [8]) was 64 µg/mL (≈ 78.8 µM).
